Assay results as given in ChEMBL document CHEMBL2203154, “Synthesis, characterization and biological studies of diosgenyl analogues” (Bioorg Med Chem Lett, 2012).

Tests used:
Mus musculus [1] = assay: Antiinflammatory activity in Kunming mouse assessed as inhibition of xylene-induced ear edema at 100 mg/kg, po administered for 3 days followed by xylene-challenge at 2 hrs post-last dose measured after 1 hr relative to vehicle-treated control; format: functional
In short: (§1)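 Oral gavage in mice, test compounds suspended in 0.5% CMC at 100 mg/kg; aspirin group at 50 mg/kg. Ear edema induced with xylene; inhibition calculated versus the CMC vehicle group. Ten animals per group; data as mean ± SD, with significance versus CMC at p<0.05 or p<0.01.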

HepG2 = assay: Cytotoxicity against human HepG2 cells after 48 hrs by MTT assay; format: functional, cell-based; details: HepG2, 48 h
In short: (§2)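 MTT assay on tumor cells exposed to compound for 48 h. IC50 is the concentration (μM) that inhibits growth by 50% relative to untreated cells. Values are means of at least 3 independent assays per compound.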

[2] = Cytotoxicity against mouse C26 cells after 48 hrs by MTT assay; format: functional, cell-based; details: C26, 48 h; in short: as §2
MDA-MB-231 = assay: Cytotoxicity against human MDA-MB-231 cells after 48 hrs by MTT assay; format: functional, cell-based; details: MDA-MB-231, 48 h; in short: as §2
Mus musculus [3] = assay: Antiinflammatory activity in Kunming mouse assessed as inhibition of xylene-induced ear edema at 50 mg/kg, po administered for 3 days followed by xylene-challenge at 2 hrs post-last dose measured after 1 hr relative to vehicle-treated control; format: functional; in short: as §1

| Structure (SMILES) | inhibition in vivo at 100 mg/kg (Mus musculus [1]) [%] | IC50 (HepG2) [µM] | IC50 [2] [µM] | IC50 (MDA-MB-231) [µM] | inhibition in vivo at 50 mg/kg (Mus musculus [3]) [%] |
| --- | --- | --- | --- | --- | --- |
| C[C@@H]1CC[C@@]2(OC1)O[C@H]1C[C@H]3[C@@H]4CC=C5C[C@@H](OC(=O)CCCCCNC(=O)c6ccccc6O)CC[C@]5(C)[C@H]4CC[C@]3(C)[C@H]1[C@@H]2C | 42.6 | > 50 | > 50 | > 50 |  |
| C[C@@H]1CC[C@@]2(OC1)O[C@H]1C[C@H]3[C@@H]4CC=C5C[C@@H](OC(=O)CCCCCN)CC[C@]5(C)[C@H]4CC[C@]3(C)[C@H]1[C@@H]2C | 38.6 | 14.6 | 4.7 | 7.6 |  |
| CC(=O)Oc1ccccc1C(=O)NCC(=O)O[C@H]1CC[C@@]2(C)C(=CC[C@H]3[C@@H]4C[C@@H]5O[C@]6(CC[C@@H](C)CO6)[C@@H](C)[C@@H]5[C@@]4(C)CC[C@@H]32)C1 | 39.1 | > 50 | > 50 | > 50 |  |
| C[C@@H]1CC[C@@]2(OC1)O[C@H]1C[C@H]3[C@@H]4CC=C5C[C@@H](OC(=O)CC[C@@H](NC(=O)c6ccccc6O)C(=O)O[C@H]6CC[C@@]7(C)C(=CC[C@H]8[C@@H]9C[C@@H]%10O[C@]%11(CC[C@@H](C)CO%11)[C@@H](C)[C@@H]%10[C@@]9(C)CC[C@@H]87)C6)CC[C@]5(C)[C@H]4CC[C@]3(C)[C@H]1[C@@H]2C | 30.1 | > 50 | > 50 | > 50 |  |
| C[C@@H]1CC[C@@]2(OC1)O[C@H]1C[C@H]3[C@@H]4CC=C5C[C@@H](OC(=O)CC[C@@H](N)C(=O)O[C@H]6CC[C@@]7(C)C(=CC[C@H]8[C@@H]9C[C@@H]%10O[C@]%11(CC[C@@H](C)CO%11)[C@@H](C)[C@@H]%10[C@@]9(C)CC[C@@H]87)C6)CC[C@]5(C)[C@H]4CC[C@]3(C)[C@H]1[C@@H]2C | 19.1 | > 50 | > 50 | > 50 |  |
| C[C@@H]1CC[C@@]2(OC1)O[C@H]1C[C@H]3[C@@H]4CC=C5C[C@@H](OC(=O)[C@H](C)NC(=O)c6ccccc6O)CC[C@]5(C)[C@H]4CC[C@]3(C)[C@H]1[C@@H]2C | 35.8 | > 50 | > 50 | > 50 |  |
| C[C@@H]1CC[C@@]2(OC1)O[C@H]1C[C@H]3[C@@H]4CC=C5C[C@@H](OC(=O)[C@H](C)N)CC[C@]5(C)[C@H]4CC[C@]3(C)[C@H]1[C@@H]2C | 28.6 | > 50 | > 50 | > 50 |  |
| CC(=O)Oc1ccccc1C(=O)O[C@H]1CC[C@@]2(C)C(=CC[C@H]3[C@@H]4C[C@@H]5O[C@]6(CC[C@@H](C)CO6)[C@@H](C)[C@@H]5[C@@]4(C)CC[C@@H]32)C1 | 46.5 | > 50 | > 50 | > 50 |  |
| CC(=O)Oc1ccccc1C(=O)O [ASPIRIN] |  |  |  |  | 31.9 |
| C[C@@H]1CC[C@@]2(OC1)O[C@H]1C[C@H]3[C@@H]4CC=C5C[C@@H](O[C@@H]6O[C@H](CO)[C@@H](O[C@@H]7O[C@H](CO)[C@@H](O)[C@H](O)[C@H]7O)[C@H](O)[C@H]6O[C@@H]6O[C@@H](C)[C@H](O)[C@@H](O)[C@H]6O)CC[C@]5(C)[C@H]4CC[C@]3(C)[C@H]1[C@@H]2C [DELTONIN] |  | 7.66 | 1.22 | 1.58 |  |
| C[C@@H]1CC[C@@]2(OC1)O[C@H]1C[C@H]3[C@@H]4CC=C5C[C@@H](O)CC[C@]5(C)[C@H]4CC[C@]3(C)[C@H]1[C@@H]2C [DISOGENIN] | 32.2 | > 50 | > 50 | > 50 |  |
| C[C@@H]1CC[C@@]2(OC1)O[C@H]1C[C@H]3[C@@H]4CC=C5C[C@@H](OC(=O)CN)CC[C@]5(C)[C@H]4CC[C@]3(C)[C@H]1[C@@H]2C [GLYCINE DIOSGENYL ESTER] | 30.6 | > 50 | > 50 | 48.2 |  |
